Measurements pooled from the literature.
Compare with care: the assays were run in different laboratories.

SMILES | target or system | assay | system | conditions | measurement | result
C=CC(=O)NC1CCN(c2ncc3ncnc(Nc4ccc(Oc5ccc6c(c5)ncn6C)c(C)c4)c3n2)CC1 | EKVX | cell growth or viability | – | – | EC50 | 0.0025 µM
Cl.O=C(O)CNC(=O)c1ccc(NC(=O)c2cc(Br)c(Br)[nH]2)c(N2CCNCC2)c1 | Klebsiella aerogenes | microbial growth, broth dilution | ATCC13408 | – | MIC | > 32 mg/L
Cc1cc(C)c(C#N)c(SCC(=O)c2ccccn2)n1 | Leishmania infantum | parasite growth | mouse Macrophage | intracellular, amastigote | EC50 | 45.5 µM
O=C(O)c1ccccc1Nc1cccc(C(F)(F)F)c1 | U-87 MG | cell growth or viability, SRB | – | 48 h | GI50 | > 30 µM
CC(=NNC(=O)COc1ccc2c(C)c(Cc3ccccc3)c(=O)oc2c1C)c1ccc(Br)cc1 | HCT-116 | cell growth or viability, MTT | – | 0.2 µg/mL | viability | 66%
Cc1cc(C)nc(SCC(=O)c2cccs2)n1 | Leishmania infantum | parasite growth | mouse Macrophage | intracellular, amastigote | EC50 | > 64 µM
Cc1[nH]c(C(=O)Nc2ccc(C(=O)NCC(=O)O)cc2N2CC[C@H](NC(=O)OC(C)(C)C)C2)c(Cl)c1Cl | Klebsiella aerogenes | microbial growth, broth dilution | ATCC13408 | – | MIC | > 32 mg/L
Cc1cc(C)c(C#N)c(OCC(=O)c2ccccc2)n1 | Leishmania infantum | parasite growth | mouse Macrophage | intracellular, amastigote | EC50 | > 64 µM
C=CC(=O)c1cccnc1Nc1cc(C(F)(F)F)ccc1OCc1ccccc1 | U-87 MG | cell growth or viability, SRB | – | 48 h | GI50 | 9.65 µM
Cl.N[C@H]1CCN(c2cc(C(=O)NCC(=O)O)ccc2NC(=O)c2cc(Br)c(Br)[nH]2)C1 | Klebsiella aerogenes | microbial growth, broth dilution | ATCC13408 | – | MIC | > 32 mg/L
Cc1cc(C)c(C#N)c(SCC(=O)c2ccccc2C)n1 | Leishmania infantum | parasite growth | mouse Macrophage | intracellular, amastigote | EC50 | 7.38 µM
O=C(O)c1cccnc1Nc1cccc(C(F)(F)F)c1 | U-87 MG | cell growth or viability, SRB | – | 48 h | GI50 | > 30 µM
